Laboratory results taken from ChEMBL document CHEMBL5104108, “Concise synthesis and biological activity evaluation of novel pyrazinyl-aryl urea derivatives against several cancer cell lines, which can especially induce T24 apoptotic and necroptotic cell death” (RSC Med Chem, 2022).
Calls of active or inactive are those of the source. The rule behind the calls is not given here.

Experiments:
T-24 [1] = assay: Induction of apoptosis in human T24 cells assessed as apoptotic cells at 2.5 uM measured after 10 hrs by Annexin-V/FITC and propidium iodide staining based flow cytometry analysis; assay type: functional
Procedure, shortened: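 T24 cells in 60 mm dishes treated 10 h at 37 °C, collected, PBS-washed, resuspended in binding buffer, stained with Annexin V-FITC and PI for 15 min at room temperature in the dark. At least 1 × 10^4 events per sample by flow cytometry; apoptotic cells = early (Annexin+/PI−) plus late (Annexin+/PI+). Triplicate experiments.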

T-24 [2] = assay: Induction of apoptosis in human T24 cells at 5 to 7.5 uM measured after 10 hrs by Hoechst 33342 and propidium iodide staining based flow cytometry analysis; assay type: functional, cell-based; details: dose 5-7.5 µM
T-24 [3] = assay: Induction of necroptosis in human T24 cells assessed as viable cells at 12.5 uM and measured by trypan blue exclusion assay; assay type: functional; details: read-out: Activity
Procedure, shortened: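 T24 cells (2 × 10^5/well) exposed for 16 h with or without Nec-1 (60 μM), then stained with trypan blue. Viable and dead cells counted. Result given as % viable cells relative to untreated control.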

T-24 [4] = assay: Up-regulation of RIPK3 expression in human T24 cells at 7.5 to 10 uM measured after 16 hrs by Western blot analysis; assay type: functional, cell-based; details: dose 7.5-10 µM
T-24 [5] = assay: Up-regulation of p-RIPK1 expression in human T24 cells at 7.5 to 10 uM measured after 16 hrs by Western blot analysis; assay type: functional, cell-based; details: dose 7.5-10 µM
T-24 [6] = assay: Down-regulation of RIPK3 expression in human T24 cells at 7.5 to 10 uM measured in presence of 60 uM Nec-1 after 16 hrs by Western blot analysis; assay type: functional, cell-based; details: dose 7.5-10 µM
Procedure, shortened: (§1)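 T24 cells co-incubated 16 h with or without Nec-1 (60 μM). Lysates quantified by BCA, 40 μg protein resolved by SDS-PAGE, transferred to PVDF, probed with primary and peroxidase-conjugated secondary antibodies, detected by ECL. Band gray values normalized to β-actin loading control.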

T-24 [7] = assay: Down-regulation of MLKL expression in human T24 cells at 7.5 to 10 uM measured in presence of 60 uM Nec-1 after 16 hrs by Western blot analysis; assay type: functional, cell-based; details: dose 7.5-10 µM; procedure, shortened: as §1
T-24 [8] = assay: Down-regulation of p-RIPK3 expression in human T24 cells at 7.5 to 10 uM measured in presence of 60 uM Nec-1 after 16 hrs by Western blot analysis; assay type: functional, cell-based; details: dose 7.5-10 µM; procedure, shortened: as §1
T-24 [9] = assay: Up-regulation of RIPK3 expression in human T24 cells at 2.5 to 7.5 uM measured by ELISA assay; assay type: functional, cell-based; details: dose 2.5-7.5 µM
Procedure, shortened: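 T24 cells pretreated, collected, diluted in PBS, counted and stored overnight at −20 °C. After membrane disruption, lysates centrifuged at 5000 × g for 5 min (4 °C). RIPK1, RIPK3 and MLKL levels then measured with ELISA kits.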

T-24 [10] = assay: Up-regulation of caspase-8 mRNA expression in human T24 cells at 2.5 to 7.5 uM measured after 10 hrs by RT-PCR analysis; assay type: functional, cell-based; details: dose 2.5-7.5 µM
T-24 [11] = assay: Up-regulation of RIPK3 mRNA expression in human T24 cells at 7.5 to 12.5 uM measured by RT-PCR analysis; assay type: functional, cell-based; details: dose 7.5-12.5 µM
Procedure, shortened: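 Total T24 RNA extracted with TRIzol. RT-PCR normalized to GAPDH, relative expression by 2−ΔΔCt versus control. Incubation 16 h for RIPK1/RIPK3/MLKL. At least three independent experiments, each in triplicate.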

T-24 [12] = assay: Down-regulation of VEGFR-1 mRNA expression in human T24 cells at 5 to 10 uM measured by RT-PCR analysis; assay type: functional, cell-based; details: dose 5-10 µM
T-24 [13] = assay: Down-regulation of VEGFR-1 mRNA expression in human T24 cells at 7.5 uM measured in presence of 25 uM apatinib by RT-PCR analysis; assay type: functional, cell-based
T-24 [14] = assay: Down-regulation of VEGFR-2 mRNA expression in human T24 cells at 7.5 uM measured in presence of 25 uM apatinib by RT-PCR analysis; assay type: functional, cell-based
[15] = Cmax in Sprague-Dawley rat at 6 mg/kg, IG measured HPLC analysis; assay type: ADME, organism-based; set-up: dose 6 mg/kg, route ig; details: in vivo, po
[16] = Clearance in Sprague-Dawley rat at 6 mg/kg, IG measured HPLC analysis; assay type: ADME, organism-based; details: in vivo, po
[17] = MRT (0 to 48 hrs) in Sprague-Dawley rat at 12 mg/kg, IG measured HPLC analysis; assay type: ADME, organism-based; details: in vivo, po
Procedure, shortened: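 Fasted (12 h) male-unspecified Sprague-Dawley rats (250 ± 20 g), n = 6 per group. Single intragastric dose of suspension (2 mg mL−1 in Tween 80/0.9% NaCl 1.5:5 v/v). Orbital blood drawn at 0.5–48 h and plasma assayed by reversed-phase C18 HPLC-UV. One-compartment fit, weight 1.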

O=C(Nc1ccc(C(F)(F)F)cc1)Nc1cccc(CNc2nccnc2Cl)c1
Activity (T-24 [1]): 9.01%
Activity (T-24 [2]): Active
viability at 12.5 µM (T-24 [3]): 24.8%
Activity (T-24 [4]): Active
Activity (T-24 [5]): Active
Activity (T-24 [6]): Active
Activity (T-24 [7]): Active
Activity (T-24 [8]): Active
Activity (T-24 [9]): Active
Activity (T-24 [10]): Active
Activity (T-24 [11]): Active
Activity (T-24 [12]): Active
Activity (T-24 [13]): Active
Activity (T-24 [14]): Active
Cmax [15]: 1190 ng/mL
CL/F [16]: 0.811 mL/min
MRT last [17]: 10.3 h
